Measurements reported in ChEMBL document CHEMBL1126948, “Exploration of neutral endopeptidase active site by a series of new thiol-containing inhibitors” (J Med Chem, 1993).

How the values were obtained:
Neprilysin = molecular target: T1, Neprilysin (Oryctolagus cuniculus, UniProt P08049); assay: Inhibitory concentration was evaluated by Inhibiting 50% of Neutral endopeptidase enzyme (NEP) activity using 20 nM [3H]D-Ala2-Leu-enkephalin as substrate
T1 sequence (P08049 whole entry): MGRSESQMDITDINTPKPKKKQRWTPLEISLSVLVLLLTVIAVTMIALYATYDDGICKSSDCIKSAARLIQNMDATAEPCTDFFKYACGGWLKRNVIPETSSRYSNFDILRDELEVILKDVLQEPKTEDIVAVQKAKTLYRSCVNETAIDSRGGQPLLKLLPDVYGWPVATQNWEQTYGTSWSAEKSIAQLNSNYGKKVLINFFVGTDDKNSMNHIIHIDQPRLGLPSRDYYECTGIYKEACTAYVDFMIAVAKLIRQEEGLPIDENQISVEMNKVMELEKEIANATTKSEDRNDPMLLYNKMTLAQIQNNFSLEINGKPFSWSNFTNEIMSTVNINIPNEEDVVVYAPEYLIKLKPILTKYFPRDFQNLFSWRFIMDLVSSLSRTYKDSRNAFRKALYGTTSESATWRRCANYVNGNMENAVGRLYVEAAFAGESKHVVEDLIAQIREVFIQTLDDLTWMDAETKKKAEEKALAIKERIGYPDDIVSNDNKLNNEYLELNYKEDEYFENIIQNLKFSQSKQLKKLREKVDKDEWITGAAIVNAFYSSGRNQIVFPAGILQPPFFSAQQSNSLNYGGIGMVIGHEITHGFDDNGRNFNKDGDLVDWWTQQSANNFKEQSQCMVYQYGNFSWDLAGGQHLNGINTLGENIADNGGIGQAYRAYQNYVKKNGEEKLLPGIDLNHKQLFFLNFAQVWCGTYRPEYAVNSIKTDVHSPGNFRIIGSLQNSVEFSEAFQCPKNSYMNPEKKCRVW
How it was run: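 NEP purified to homogeneity from rabbit kidney, final 1 pmol/100 μL. Preincubated 15 min at 25 °C with or without increasing inhibitor concentrations in 50 mM Tris-HCl pH 7.4. [3H]-D-Ala2-Leu-enkephalin added to a final 20 nM. Stopped after 30 min with 0.5 M HCl. Tritiated metabolites separated on polystyrene beads. IC50 by log probit of five concentrations, mean ± SEM of three independent experiments.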

[1] = molecular target: T2, Angiotensin-converting enzyme (Homo sapiens, UniProt P12821); assay: Inhibitory concentration was evaluated by inhibiting 50% of Angiotensin I Converting Enzyme activity using 50 uM N-Cbz-Phe-His-Leu as substrate
How it was run: (§1)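 Recombinant human ACE preincubated 15 min at 37 °C with various inhibitor concentrations in 50 mM Tris-HCl pH 7.4. N-Cbz-Phe-His-Leu then added to a final 0.05 mM. Reaction ran 15 min and was stopped with 2 M NaOH. His-Leu measured fluorimetrically (ex 365, em 495 nm) against a His-Leu calibration curve. IC50 by log probit of five concentrations, mean ± SEM of three independent experiments.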

[2] = molecular target: T2, Angiotensin-converting enzyme; assay: Inhibitory concentration was evaluated by Inhibiting 50% of Angiotensin I converting enzyme activity using 50 uM N-Cbz-Phe-His-Leu as substrate
[3] = molecular target: T2, Angiotensin-converting enzyme; assay: Inhibitory concentration was evaluated by inhibiting 50% of Angiotensin I Converting Enzyme activity using 50 micro M N-Cbz-Phe-His-Leu as substrate; how it was run: as §1

T2 sequence (P12821 whole entry): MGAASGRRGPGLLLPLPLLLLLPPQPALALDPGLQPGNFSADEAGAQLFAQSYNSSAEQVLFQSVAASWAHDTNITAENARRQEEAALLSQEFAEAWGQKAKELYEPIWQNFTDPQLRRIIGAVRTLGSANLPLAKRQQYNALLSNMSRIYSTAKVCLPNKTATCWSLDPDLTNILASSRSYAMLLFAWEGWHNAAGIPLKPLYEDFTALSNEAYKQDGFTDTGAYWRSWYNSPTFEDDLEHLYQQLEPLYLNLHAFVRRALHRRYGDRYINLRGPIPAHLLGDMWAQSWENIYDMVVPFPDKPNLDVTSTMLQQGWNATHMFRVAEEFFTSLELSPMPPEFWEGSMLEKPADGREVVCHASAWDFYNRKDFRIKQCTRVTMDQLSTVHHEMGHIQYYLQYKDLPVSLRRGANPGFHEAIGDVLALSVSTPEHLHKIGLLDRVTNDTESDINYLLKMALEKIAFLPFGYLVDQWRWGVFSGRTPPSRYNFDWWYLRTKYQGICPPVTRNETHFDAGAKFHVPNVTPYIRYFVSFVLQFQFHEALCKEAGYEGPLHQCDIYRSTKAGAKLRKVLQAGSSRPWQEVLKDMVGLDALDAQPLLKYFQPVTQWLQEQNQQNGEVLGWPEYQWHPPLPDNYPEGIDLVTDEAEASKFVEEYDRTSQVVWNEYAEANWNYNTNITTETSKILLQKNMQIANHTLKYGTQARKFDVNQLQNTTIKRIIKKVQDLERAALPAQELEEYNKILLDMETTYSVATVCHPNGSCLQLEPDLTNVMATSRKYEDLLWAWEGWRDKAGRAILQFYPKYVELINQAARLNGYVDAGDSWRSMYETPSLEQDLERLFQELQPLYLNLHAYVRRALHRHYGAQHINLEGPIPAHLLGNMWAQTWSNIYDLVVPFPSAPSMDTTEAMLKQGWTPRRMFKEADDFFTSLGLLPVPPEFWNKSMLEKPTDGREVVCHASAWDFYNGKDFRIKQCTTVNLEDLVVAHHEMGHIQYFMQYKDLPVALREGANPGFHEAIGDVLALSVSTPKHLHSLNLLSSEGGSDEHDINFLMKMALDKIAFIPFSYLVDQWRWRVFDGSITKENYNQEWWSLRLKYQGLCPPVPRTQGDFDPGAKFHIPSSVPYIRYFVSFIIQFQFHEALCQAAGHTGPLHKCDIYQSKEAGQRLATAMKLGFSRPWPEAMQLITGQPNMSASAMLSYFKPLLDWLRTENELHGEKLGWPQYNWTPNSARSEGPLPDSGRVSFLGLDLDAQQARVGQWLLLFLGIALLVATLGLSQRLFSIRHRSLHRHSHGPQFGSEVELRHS

Compound	IC50 (Neprilysin) [nM]	IC50 [1] [nM]	IC50 [2] [nM]	IC50 [3] [nM]
CC(C)CC(S)[C@H](Cc1ccccc1)C(=O)N[C@@H](C)C(=O)O (stereo not given in full)	40	4000	–	–
CC(C)CC(S)C(Cc1ccccc1)C(=O)NC(Cc1ccc(O)cc1)C(=O)O (stereo not given)	26	710	–	–
CC(C)CC(S)C(Cc1ccccc1)C(=O)NC(C)C(=O)O (stereo not given)	14	12000	–	–
CC(NC(=O)C(Cc1ccccc1)C(S)CCc1ccccc1)C(=O)O (stereo not given)	44	4000	–	–
CCC(C)C(NC(=O)C(Cc1ccccc1)C(C)S)C(=O)NC(Cc1ccc(O)cc1)C(=O)O (stereo not given)	380	–	300	–
CC(C)C[C@@H](S)[C@H](Cc1ccccc1)C(=O)N[C@@H](C)C(=O)O	20	5000	–	–
CC(C)C[C@H](S)[C@@H](Cc1ccccc1)C(=O)N[C@@H](C)C(=O)O	3.6	–	–	16100
CC(C)C[C@H](S)[C@H](Cc1ccccc1)C(=O)N[C@@H](C)C(=O)O	35	10000	–	–
CC(S)C(Cc1ccccc1)C(=O)NCC(=O)O (stereo not given)	50	–	11000	–
CC(C)C(C(=O)NC(Cc1ccc(O)cc1)C(=O)O)C(S)CCc1ccccc1 (stereo not given)	53	4500	–	–
O=C(O)C(Cc1ccc(O)cc1)NC(=O)C(Cc1ccccc1)C(S)CCc1ccccc1 (stereo not given)	180	1600	–	–
CC(C)CC(S)CC(=O)NC(Cc1ccccc1)C(=O)NC(Cc1ccc(O)cc1)C(=O)O (stereo not given)	50	–	2800	–
CC(C)C(NC(=O)C(Cc1ccccc1)C(C)S)C(=O)NC(Cc1ccc(O)cc1)C(=O)O (stereo not given)	320	–	1300	–
CCCCC(NC(=O)C(Cc1ccccc1)C(C)S)C(=O)NC(Cc1ccc(O)cc1)C(=O)O (stereo not given)	50	–	6100	–
CC(C)CC(S)CC(=O)NC(Cc1ccccc1)C(=O)O (stereo not given)	37	10000	–	–
